Screening data deposited in PubChem BioAssay by several laboratories.
STAT3 activator = increases IL-6 driven STAT3 reporter signal | U3A cells, IL-6 STAT3-luciferase reporter, luminescence; 100% = signal with IL-6 EC80 alone | activation (% of control), % at 5.6 µM | hit rate 0.91% among 190,000;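 active = activation above the screen-wide mean of compound activation plus 3 SD, cut at about 130% in these data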;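 note: 0% = background luminescence of wells with medium and substrate only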
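Material: STAT3-luciferase reporter U3A cells; Probe or stimulus: IL-6 (33 ng/mL); Incubation: compound pre-incubation 1 h before IL-6, then 6 h stimulation at 37 °C; Technique: luminescence from STAT3-driven luciferase reporter; Evaluation: % activation versus median of IL-6-stimulated wells; Controls: IL-6-only high control.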
AHR activator = human AHR activation. AHR-responsive luciferase reporter cells, luminescence. activation, % at 5 µM. hit rate 2.5% among 320,000. AID 2796; in the data active = activation above about 47%;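 note: 0% = vehicle wells and 100% = reference agonist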
Target sequence (P35869 whole entry, looked up): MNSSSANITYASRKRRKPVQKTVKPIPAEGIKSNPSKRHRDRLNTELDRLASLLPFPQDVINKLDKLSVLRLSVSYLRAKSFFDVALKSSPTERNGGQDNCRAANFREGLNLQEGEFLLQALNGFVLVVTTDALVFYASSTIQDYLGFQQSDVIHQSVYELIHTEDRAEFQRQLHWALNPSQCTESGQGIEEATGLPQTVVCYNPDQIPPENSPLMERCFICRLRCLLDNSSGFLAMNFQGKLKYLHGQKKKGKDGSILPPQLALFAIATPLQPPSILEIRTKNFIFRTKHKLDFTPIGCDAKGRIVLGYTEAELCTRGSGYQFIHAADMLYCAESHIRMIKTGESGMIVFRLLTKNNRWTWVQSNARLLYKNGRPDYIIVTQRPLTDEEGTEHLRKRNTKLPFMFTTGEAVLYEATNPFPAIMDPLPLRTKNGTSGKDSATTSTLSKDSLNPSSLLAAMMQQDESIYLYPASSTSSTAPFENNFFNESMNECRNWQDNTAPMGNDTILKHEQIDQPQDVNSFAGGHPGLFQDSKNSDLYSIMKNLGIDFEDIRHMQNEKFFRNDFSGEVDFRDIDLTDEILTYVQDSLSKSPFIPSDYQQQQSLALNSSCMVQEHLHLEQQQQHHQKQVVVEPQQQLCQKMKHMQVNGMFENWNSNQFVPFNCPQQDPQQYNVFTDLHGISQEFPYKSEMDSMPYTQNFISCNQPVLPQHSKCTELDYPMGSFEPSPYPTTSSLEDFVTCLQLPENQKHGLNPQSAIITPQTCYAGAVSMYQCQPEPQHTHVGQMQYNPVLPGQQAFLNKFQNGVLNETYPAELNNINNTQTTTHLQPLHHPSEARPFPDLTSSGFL
GAA850 FXN act = activators of GAA850 frataxin (FXN) promoter | HEK293 lucGAA850 FXN promoter luciferase reporter, 24 h; percent of 10 µM SAHA response | activation, % at 6 µM | hit rate 0.56% among 360,000 | AID 540364;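 active = activation above the average of all compounds screened plus 3 SD, cutoff fixed separately per campaign, cut at about 7.5% in these data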;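 note: 0% = DMSO wells and 100% = 10 µM SAHA wells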
ABCB6 inh MLPCN = human ABCB6 transporter inhibition | K562-ABCB6 porphyrin accumulation, flow cytometry, 1 h; stronger effect = lower value | fluorescence ratio to DMSO, % at 10 µM | hit rate 0.19% among 360,000 | AID 602162;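 active = fluorescence ratio to DMSO below 75%, the collection mean minus 3 SD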;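 note: signal is porphyrin accumulated inside mitochondria; 100% equals median channel fluorescence of DMSO control wells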
* marks the source's active call; other numbers are inactive results. Compounds with a hit are over-represented: about 3.3% of the library has one in this group of screens.

What do the screens show for `O=[N+]([O-])c1ccc2[nH]c(O)c(N=NC(=S)Nc3cccnc3)c2c1`?
AHR activator: 62*; GAA850 FXN act: 1; ABCB6 inh MLPCN: 98

How did CC1=NN(c2ccc(F)cc2)C(=O)C1C(c1cccc(O)c1)c1c(C)[nH]n(-c2ccc(F)cc2)c1=O (stereo not given) do in these assays?
STAT3 activator: 153*; AHR activator: 32; GAA850 FXN act: 3; ABCB6 inh MLPCN: 91

How did CC(=O)OC1=C(C#N)Cn2ccc3cccc1c32 do in these assays?
STAT3 activator: 90; AHR activator: 0

Results for CCCOc1ccc(C(=O)NC(=S)Nc2nc3ccccc3s2)cc1 ?
STAT3 activator: 129; AHR activator: 82*; GAA850 FXN act: 7; ABCB6 inh MLPCN: 99

What do the screens show for `Cc1ccccc1/C=C1\C(=O)Nc2ccc(F)cc21`?
AHR activator: 9; GAA850 FXN act: 1; ABCB6 inh MLPCN: 99

What do the screens show for `Cc1[nH]c2ccccc2c1N=Nc1cc(C(=O)O)cc(C(=O)O)c1`?
STAT3 activator: 117; AHR activator: 8; GAA850 FXN act: 1; ABCB6 inh MLPCN: 100

How did NC(=O)c1ccc(Cn2c(C(=O)c3cc(Cl)c(N)c(Cl)c3)c3ccccc3[n+]2[O-])cc1 do in these assays?
AHR activator: 78*; GAA850 FXN act: -1; ABCB6 inh MLPCN: 98

How did O=C1CN(C(=O)COC(=O)c2c(F)cccc2Cl)c2ccccc2N1 do in these assays?
AHR activator: 10; GAA850 FXN act: 1; ABCB6 inh MLPCN: 95

What do the screens show for `Nc1nc(Cl)nc2ccc(Br)cc12`?
STAT3 activator: 109; AHR activator: 59*; GAA850 FXN act: -5; ABCB6 inh MLPCN: 108

Results for CC(C)OC(=O)/C(=C\c1ccc2c(c1)c1ccccc1n2C)NC(=O)c1ccccc1 ?
STAT3 activator: 97; AHR activator: 75*; GAA850 FXN act: 3; ABCB6 inh MLPCN: 105

What do the screens show for `COc1ccc(C(=O)Nc2nnc(Cc3cccs3)s2)cc1OC`?
STAT3 activator: 94; AHR activator: 78*; GAA850 FXN act: -1; ABCB6 inh MLPCN: 92

Results for CCn1cnc2cc(NCc3nc4ccccc4n3Cc3ccccc3)ccc21 ?
STAT3 activator: 108; AHR activator: 73*; GAA850 FXN act: -3; ABCB6 inh MLPCN: 100

How did NC(=O)CSc1nc2sc3c(c2c2ncnn12)CCCC3 do in these assays?
STAT3 activator: 88; AHR activator: 1; GAA850 FXN act: 3; ABCB6 inh MLPCN: 89

Results for Cc1nc2c(ncn2-c2ccccc2)c(=O)n1NC(=O)CN1CCCCC1 ?
AHR activator: 6; GAA850 FXN act: -2; ABCB6 inh MLPCN: 92

Results for CC1CCC(NC(=O)C(=O)Nc2ccc3c(c2)OCO3)CC1 (stereo not given) ?
AHR activator: 49*; GAA850 FXN act: 2; ABCB6 inh MLPCN: 103

What do the screens show for `Cc1c(NC(=O)c2ccc(Cl)nc2)cccc1-c1nc2cccnc2s1`?
AHR activator: 18; GAA850 FXN act: 1; ABCB6 inh MLPCN: 91

How did O=c1ccc(S(=O)(=O)N2CCCC2)cn1Cc1ccc(F)cc1 do in these assays?
AHR activator: 0; GAA850 FXN act: 3; ABCB6 inh MLPCN: 94

Results for O=C(Nc1ccc(Br)cc1)c1cc2ccccn2n1 ?
AHR activator: 57*; GAA850 FXN act: 2; ABCB6 inh MLPCN: 93

Results for S=C(N/N=C/c1ccc(Cl)cc1)N1CCOCC1 ?
STAT3 activator: 98; AHR activator: 71*; GAA850 FXN act: 7; ABCB6 inh MLPCN: 98

What do the screens show for `COc1ccc(CCNc2c(N)n(Cc3ccccc3)c(=O)[nH]c2=O)cc1OC`?
STAT3 activator: 113; AHR activator: 11; GAA850 FXN act: 3; ABCB6 inh MLPCN: 94

What do the screens show for `Cc1ccc2nc(NC(=O)c3cccs3)sc2c1`?
STAT3 activator: 44; AHR activator: 64*; GAA850 FXN act: -3; ABCB6 inh MLPCN: 94

How did CN(C)c1ccc(C(=O)OCC(=O)NCC2CCCO2)cc1 (stereo not given) do in these assays?
STAT3 activator: 94; AHR activator: 1; GAA850 FXN act: 0; ABCB6 inh MLPCN: 91

What do the screens show for `Oc1ccc(Cl)cc1C1=NNC(c2ccc(Cl)cc2)C1` (stereo not given)?
STAT3 activator: 105; AHR activator: 77*; GAA850 FXN act: 5; ABCB6 inh MLPCN: 101

Results for Cc1nc2ccccc2nc1N/N=C/c1ccc(O)cc1 ?
AHR activator: 76*; GAA850 FXN act: 4; ABCB6 inh MLPCN: 103

What do the screens show for `O=C(NCc1cccnc1)c1ccc(-c2cc(Cl)ccc2Cl)o1`?
STAT3 activator: 109; AHR activator: 76*; GAA850 FXN act: -1; ABCB6 inh MLPCN: 101

Results for Cn1ccnc1SCC(=O)Nc1sccc1C#N ?
STAT3 activator: 103; AHR activator: 51*; GAA850 FXN act: 2; ABCB6 inh MLPCN: 88

What do the screens show for `Cc1ccccc1-c1nnc(SCC(=O)NC2CCCCC2)o1`?
STAT3 activator: 88; AHR activator: -4; GAA850 FXN act: -3; ABCB6 inh MLPCN: 104

How did CCNC(=O)c1ccccc1SCc1ccccc1 do in these assays?
STAT3 activator: 102; AHR activator: 11; GAA850 FXN act: 1; ABCB6 inh MLPCN: 107

Results for COc1cccc(C(=O)/C=C2\NCCc3cc(OC)c(OC)cc32)c1 ?
AHR activator: 53*; GAA850 FXN act: 3; ABCB6 inh MLPCN: 101

What do the screens show for `CCc1ccc(Nc2nnc(SCC(=O)Nc3sccc3C(N)=O)s2)cc1`?
STAT3 activator: 108; AHR activator: 60*; GAA850 FXN act: -3; ABCB6 inh MLPCN: 101

What do the screens show for `Cc1c(Cl)cccc1NC(=O)CCCn1cnc([N+](=O)[O-])n1`?
STAT3 activator: 94; AHR activator: 0; GAA850 FXN act: 3; ABCB6 inh MLPCN: 101

How did NC(=O)c1c(NC(=O)c2ccc(F)cc2Cl)sc2c1CCC2 do in these assays?
AHR activator: 56*; GAA850 FXN act: 5; ABCB6 inh MLPCN: 99

Results for CCN(CC)C(=O)Cn1cc(C(=O)C(=O)N2CCN(C)CC2)c2ccccc21 ?
AHR activator: 6; GAA850 FXN act: 0; ABCB6 inh MLPCN: 95

How did CC1(C(=O)NC2CCCC2)CCC(=O)N1CCC1=CCCCC1 (stereo not given) do in these assays?
STAT3 activator: 111; AHR activator: -3; GAA850 FXN act: -1; ABCB6 inh MLPCN: 94

How did Cc1ccccc1OCC(=O)OCC(=O)c1ccc[nH]1 do in these assays?
AHR activator: 1; GAA850 FXN act: 1; ABCB6 inh MLPCN: 100

Results for CCn1c2ccccc2c2cc(NC(=O)c3ccc(=O)oc3)ccc21 ?
AHR activator: 58*; GAA850 FXN act: 2; ABCB6 inh MLPCN: 116

Results for O=C(NN1CCCCC1)c1ccccc1 ?
STAT3 activator: 101; AHR activator: 4; GAA850 FXN act: -2; ABCB6 inh MLPCN: 98

How did CCc1ccccc1NC(=O)Nc1cccs1 do in these assays?
STAT3 activator: 103; AHR activator: 50*; GAA850 FXN act: -2; ABCB6 inh MLPCN: 101

Results for CC(NC(=O)c1ccco1)C(=O)N1CCN(S(=O)(=O)c2ccccc2C#N)CC1 (stereo not given) ?
AHR activator: 0; GAA850 FXN act: 2; ABCB6 inh MLPCN: 96

What do the screens show for `Nc1nc(Nc2ccccc2)nc2c1ncn2[C@@H]1O[C@H](CO)[C@@H](O)[C@H]1O`?
AHR activator: 1; GAA850 FXN act: 5; ABCB6 inh MLPCN: 93

Results for O=C(O)c1cccc(NC(=O)c2ccc3c(c2)C(=O)N(c2cccc([N+](=O)[O-])c2)C3=O)c1 ?
AHR activator: 9; GAA850 FXN act: 1; ABCB6 inh MLPCN: 101
